What was measured:
[1] = HepG2 CellTiter-Glo cytotoxicity assay; type: cell-based, human; settings: human, HepG2 cells
Outline: (§1)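 HepG2 cells were grown in DMEM with 10% FBS, 1% NEAA and 1% L-glutamine, without antibiotics. They were seeded at 4000 cells/well and left overnight at 37 °C, 5% CO₂. Test compound was added at 200 nM or 2 μM, in quadruplicate, with DMSO held constant, for 48 h. Viability was read by CellTiter-Glo 2 luminescence. % viability is the average of two experiments.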

[2] = molecular target: T1, PfGSK3 (Plasmodium falciparum, UniProt O77344); experiment: KinaseSeeker split luciferase assay on PfGSK3; type: biochemical; settings: screen at 1 μM
T1 sequence (O77344 1-440): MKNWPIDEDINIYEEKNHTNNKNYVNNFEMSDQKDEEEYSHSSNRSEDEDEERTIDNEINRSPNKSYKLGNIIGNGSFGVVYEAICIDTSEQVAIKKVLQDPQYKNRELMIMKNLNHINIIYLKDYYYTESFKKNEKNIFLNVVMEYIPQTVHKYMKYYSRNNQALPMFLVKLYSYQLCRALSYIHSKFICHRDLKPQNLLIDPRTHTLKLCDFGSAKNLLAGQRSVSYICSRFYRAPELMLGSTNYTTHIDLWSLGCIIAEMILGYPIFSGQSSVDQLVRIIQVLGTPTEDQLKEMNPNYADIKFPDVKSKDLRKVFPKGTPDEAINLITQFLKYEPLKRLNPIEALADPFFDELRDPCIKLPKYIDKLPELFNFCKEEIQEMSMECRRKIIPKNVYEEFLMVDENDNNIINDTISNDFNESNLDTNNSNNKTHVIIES
Outline: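 Split-luciferase binding assay: lysate with Cfluc-PfGSK3 fusion plus Fos-Nfluc, incubated 2 h with test compound in DMSO (or DMSO control) and a kinase-specific probe. Luminescence was read immediately after luciferin reagent. % inhibition = (control − sample)/control × 100. Compounds were first counter-screened against split luciferase, then screened at 1 μM.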

[3] = molecular target: T2, PfPK6 (Plasmodium falciparum, UniProt Q8IDW1); experiment: KinaseSeeker split luciferase assay on PfPK6; type: biochemical; settings: for fold increase in potency on PfPK6: compared to IKK16
T2 sequence (Q8IDW1 1-305): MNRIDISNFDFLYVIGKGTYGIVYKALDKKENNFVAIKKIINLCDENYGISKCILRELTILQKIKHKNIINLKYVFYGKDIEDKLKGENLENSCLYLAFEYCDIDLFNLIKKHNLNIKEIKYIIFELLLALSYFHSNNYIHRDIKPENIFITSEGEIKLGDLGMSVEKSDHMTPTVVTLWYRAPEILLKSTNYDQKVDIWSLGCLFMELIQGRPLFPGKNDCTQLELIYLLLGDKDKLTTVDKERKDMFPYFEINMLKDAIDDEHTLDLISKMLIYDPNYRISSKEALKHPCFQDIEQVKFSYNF

[4] = system: 468 human kinases; experiment: DiscoverX KINOMEscan panel, selectivity score; type: binding; settings: for no. of kinase hits: 1 μM, 468 human kinases, PoC ≤10% (>90% inhibition)
[5] = system: HepG2 cells; experiment: HepG2 CellTiter-Glo cytotoxicity assay; type: cell-based, human; settings: HepG2, 2 μM
Outline: as §1

[6] = rats, in words; cited from earlier work
[7] = in words; cited from earlier work
[8] = system: Pf3D7; settings: read-out: Pf3D7 blood stage EC50; blood stage proliferation; cited from earlier work
[9] = system: PfCDPK1; settings: read-out: PfCDPK1 IC50; cited from earlier work

For `c1ccc2sc(-c3ccnc(Nc4ccc(CN5CCC(N6CCCC6)CC5)cc4)n3)cc2c1` [Compound 12, 4-(Benzo[b]thiophen-2-yl)-N-(4-((4-(pyrrolidin-1-yl)piperidin-1-yl)methyl)phenyl)pyrimidin-2-amine], the viability at 48 h, 200 nM [1] was 100%, the “activity on PfGSK3, in words” value [2] was “abolished activity” and the “fold increase in potency on PfPK6” value [3] was ~3 fold.

In the case of `Cc1cnc(Nc2ccc(C(=O)N3CCC(N4CCCC4)CC3)cc2)nc1-c1cc2ccccc2s1` [Compound 18n, (4-((4-(Benzo[b]thiophen-2-yl)-5-methylpyrimidin-2-yl)amino)phenyl)(4-(pyrrolidin-1-yl)piperidin-1-yl)methanone], the “no. of kinase hits” value [4] is reported as 100, the reduction in selectivity ([4]; S10 (1 μM) compared to IKK16) is reported as ~2 fold and the “more cytotoxicity than IKK16” value [5] is reported as ~40%. For the same compound, the “fold increase in potency on PfPK6” value [3] was 9 fold and the “selectivity (preference) for PfPK6 over PfGSK3” value ([3]; ratio of IC50 values) was ~16 fold.

For `O=C(c1ccc(Nc2nccc(-c3cc4ccccc4s3)n2)cc1)N1CCC(N2CCCC2)CC1` [IKK16, reference compound], the “no. of kinase hits” value [4] is listed as 41, the oral bioavailability [6] is listed as “orally bioavailable” and the “toxicity in a resazurin-based cell viability assay” value [7] is listed as “low toxicity”. For the same compound, the “LE PfPK6 (ligand efficiency)” value ([3]; PfPK6 pIC50/number of heavy atoms in the molecule) was 0.26.

In the case of `Cc1cn2c(-c3ccnc(NCC4CC4)n3)c(-c3ccc(F)c(NS(C)(=O)=O)c3)nc2cc1CN(C)C` [ML10], the EC50 [8] is given as 2.1 nM.

For `N[C@H]1CC[C@H](Nc2nc(Nc3ccc(C(=O)N4CCCCC4)cc3)c3ncn(-c4cccc(F)c4)c3n2)CC1` [Purfalcamine], the IC50 [9] is given as 17 nM.

Source: article PMC9574854 (Journal of Medicinal Chemistry, 2022)
